Source: ChEMBL document CHEMBL1148485, “Synthesis and biological evaluation of new selective cytotoxic cyclolignans derived from podophyllotoxin” (J Med Chem, 2004)

Columns and labels:
HeLa [1] = experiment: Effect on cell cycle evaluated as proportion of cells in sub-G1 phase (apoptic cells )of the cell cycle at 10E-8 M for 24 hr in HeLa cells; assay type: functional, Homo sapiens
How it was run: (§1)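 HeLa cells were grown in DMEM with 10% heat-inactivated FCS and 2 mM L-glutamine at 37 °C in 5% CO2. They were exposed to 10^-6 to 10^-8 M for 24, 48 or 72 h. Then (3-5)×10^5 cells were fixed overnight in 70% ethanol at 4 °C, PBS-washed, and given 1 mg/mL RNase A plus 20 µg/mL propidium iodide for 1 h at room temperature. DNA content was read by flow cytometry. Sub-G1 (hypodiploid) % counted as apoptotic. Untreated controls were run in parallel. Representative of three independent experiments.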

HeLa [2] = experiment: Effect on cell cycle evaluated as proportion of cells in sub-G1 (apoptic cells) phase of the cell cycle at 10E-7 M for 72 hr in HeLa cells; assay type: functional, Homo sapiens; how it was run: as §1
HeLa [3] = experiment: Effect on cell cycle evaluated as proportion of cells in sub-G1 phase of the cell cycle at 10E-7 M for 48 hr in HeLa cells; assay type: functional, Homo sapiens; how it was run: as §1
HeLa [4] = experiment: Effect on cell cycle evaluated as proportion of cells in G2/M phase of the cell cycle at 10E-7 M for 24 hr in HeLa cells; assay type: functional, Homo sapiens; how it was run: as §1
HeLa [5] = experiment: Effect on cell cycle evaluated as proportion of cells in G2/M phase of the cell cycle at 10E-8 M for 48 hr in HeLa cells; assay type: functional, Homo sapiens; how it was run: as §1
HeLa [6] = experiment: Effect on cell cycle evaluated as proportion of cells in G2/M phase of the cell cycle at 10E-6 M for 24 hr in HeLa cells; assay type: functional, Homo sapiens; how it was run: as §1
HeLa [7] = experiment: Effect on cell cycle evaluated as proportion of cells in G2/M phase of the cell cycle at 10E-7 M for 72 hr in HeLa cells; assay type: functional, Homo sapiens; how it was run: as §1
HeLa [8] = experiment: Effect on cell cycle evaluated as proportion of cells in S phase of the cell cycle at 10E-8 M for 72 hr in HeLa cells; assay type: functional, Homo sapiens; how it was run: as §1
HeLa [9] = experiment: Effect on cell cycle evaluated as proportion of cells in G0/G1 phase of the cell cycle at 10E-6 M for 72 hr in HeLa cells; assay type: functional, Homo sapiens; how it was run: as §1
HeLa [10] = experiment: Effect on cell cycle evaluated as proportion of cells in S phase of the cell cycle at 10E-6 M for 24 hr in HeLa cells; assay type: functional, Homo sapiens; how it was run: as §1
HeLa [11] = experiment: Effect on cell cycle evaluated as proportion of cells in G0/G1 phase of the cell cycle at 10E-7 M for 48 hr in HeLa cells; assay type: functional, Homo sapiens; how it was run: as §1
HeLa [12] = experiment: Effect on cell cycle evaluated as proportion of cells in S phase of the cell cycle at 10E-6 M for 72 hr in HeLa cells; assay type: functional, Homo sapiens; how it was run: as §1
HeLa [13] = experiment: Effect on cell cycle evaluated as proportion of cells in G0/G1 phase of the cell cycle at 10E-7 M for 24 hr in HeLa cells; assay type: functional, Homo sapiens; how it was run: as §1
HeLa [14] = experiment: Effect on cell cycle evaluated as proportion of cells in G0/G1 phase of the cell cycle at 10E-8 M for 48 hr in HeLa cells; assay type: functional, Homo sapiens; how it was run: as §1
HeLa [15] = experiment: Effect on cell cycle evaluated as proportion of cells in G0/G1 phase of the cell cycle at 10E-7 M for 72 hr in HeLa cells; assay type: functional, Homo sapiens; how it was run: as §1
HeLa [16] = experiment: Effect on cell cycle evaluated as proportion of cells in S phase of the cell cycle at 10E-7 M for 72 hr in HeLa cells; assay type: functional, Homo sapiens; how it was run: as §1
HeLa [17] = experiment: Effect on cell cycle evaluated as proportion of cells in G2/M phase of the cell cycle at 10E-6 M for 48 hr in HeLa cells; assay type: functional, Homo sapiens; how it was run: as §1
HeLa [18] = experiment: Effect on cell cycle evaluated as proportion of cells in S phase of the cell cycle at 10E-8 M for 24 hr in HeLa cells; assay type: functional, Homo sapiens; how it was run: as §1
HeLa [19] = experiment: Effect on cell cycle evaluated as proportion of cells in G0/G1 phase of the cell cycle at 10E-8 M for 24 hr in HeLa cells; assay type: functional, Homo sapiens; how it was run: as §1
[20] = Selectivity index is the ratio of IC50 of P-388 cell line to that of HT-29; assay type: functional
HeLa [21] = experiment: Effect on cell cycle evaluated as proportion of cells in S phase of the cell cycleG2/M at 10E-8 M for 72 hr in HeLa cells; assay type: functional, Homo sapiens; how it was run: as §1
HeLa [22] = experiment: Effect on cell cycle evaluated as proportion of cells in S phase of the cell cycle at 10E-7 M for 48 hr in HeLa cells; assay type: functional, Homo sapiens; how it was run: as §1
HeLa [23] = experiment: Effect on cell cycle evaluated as proportion of cells in sub-G1 phase (apoptic cells)of the cell cycle at 10E-8 M for 48 hr in HeLa cells; assay type: functional, Homo sapiens; how it was run: as §1
HeLa [24] = experiment: Effect on cell cycle evaluated as proportion of cells in sub-G1 (apoptic cells) phase of the cell cycle at 10E-6 M for 72 hr in HeLa cells; assay type: functional, Homo sapiens; how it was run: as §1
HT-29 = experiment: In vitro cytotoxicity against HT-29 (human colon carcinoma) cell line.; assay type: functional, cell-based; details: Homo sapiens, HT-29
HeLa [25] = experiment: Effect on cell cycle evaluated as proportion of cells in sub-G1 phase (apoptic cells) of the cell cycle at 10E-6 M for 24 hr in HeLa cells; assay type: functional, Homo sapiens; how it was run: as §1
HeLa [26] = experiment: Effect on cell cycle evaluated as proportion of cells in S phase of the cell cycle at 10E-8 M for 48 hr in HeLa cells; assay type: functional, Homo sapiens; how it was run: as §1
HeLa [27] = experiment: Effect on cell cycle evaluated as proportion of cells in S phase of the cell cycle at 10E-6 M for 48 hr in HeLa cells; assay type: functional, Homo sapiens; how it was run: as §1
HeLa [28] = experiment: Effect on cell cycle evaluated as proportion of cells in G2/M phase of the cell cycle at 10E-6 M for 72 hr in HeLa cells; assay type: functional, Homo sapiens; how it was run: as §1
HeLa [29] = experiment: Effect on cell cycle evaluated as proportion of cells in G0/G1 phase of the cell cycle at 10E-6 M for 24 hr in HeLa cells; assay type: functional, Homo sapiens; how it was run: as §1
HeLa [30] = experiment: Effect on cell cycle evaluated as proportion of cells in S phase of the cell cycle at 10E-7 M for 24 hr in HeLa cells; assay type: functional, Homo sapiens; how it was run: as §1
HeLa [31] = experiment: Effect on cell cycle evaluated as proportion of cells in G2/M phase of the cell cycle at 10E-8 M for 24 hr in HeLa cells; assay type: functional, Homo sapiens; how it was run: as §1
HeLa [32] = experiment: Effect on cell cycle evaluated as proportion of cells in sub-G1 (apoptic cells) phase of the cell cycle at 10E-6 M for 48 hr in HeLa cells; assay type: functional, Homo sapiens; how it was run: as §1
HeLa [33] = experiment: Effect on cell cycle evaluated as proportion of cells in G0/G1 phase of the cell cycle at 10E-8 M for 72 hr in HeLa cells; assay type: functional, Homo sapiens; how it was run: as §1
HeLa [34] = experiment: Effect on cell cycle evaluated as proportion of cells in sub-G1 phase (apoptic cells) of the cell cycle at 10E-7 M for 24 hr in HeLa cells; assay type: functional, Homo sapiens; how it was run: as §1
HeLa [35] = experiment: Effect on cell cycle evaluated as proportion of cells in sub-G1 phase(apoptic cells) of the cell cycle at 10E-8 M for 72 hr in HeLa cells; assay type: functional, Homo sapiens; how it was run: as §1
HeLa [36] = experiment: Effect on cell cycle evaluated as proportion of cells in G2/M phase of the cell cycle at 10E-7 M for 48 hr in HeLa cells; assay type: functional, Homo sapiens; how it was run: as §1
HeLa [37] = experiment: Effect on cell cycle evaluated as proportion of cells in G0/G1 phase of the cell cycle at 10E-6 M for 48 hr in HeLa cells; assay type: functional, Homo sapiens; how it was run: as §1

COc1cc([C@@H]2c3cc4c(cc3[C@H](O)[C@H]3COC(=O)[C@H]23)OCO4)cc(OC)c1OC [PODOFILOX]
Activity (HeLa [1]): 1.4%
Activity (HeLa [2]): 88.1%
Activity (HeLa [3]): 59%
Activity (HeLa [4]): 91.7%
Activity (HeLa [5]): 5.8%
Activity (HeLa [6]): 92.1%
Activity (HeLa [7]): 0.2%
Activity (HeLa [8]): 4.1%
Activity (HeLa [9]): 7.1%
Activity (HeLa [10]): 4.2%
Activity (HeLa [11]): 11%
Activity (HeLa [12]): 3.4%
Activity (HeLa [13]): 2.2%
Activity (HeLa [14]): 16.1%
Activity (HeLa [15]): 9.2%
Activity (HeLa [16]): 2.5%
Activity (HeLa [17]): 18%
Activity (HeLa [18]): 4.3%
Activity (HeLa [19]): 22.6%
Selectivity index [20]: 0.5
Activity (HeLa [21]): 0.2%
Activity (HeLa [22]): 10.5%
Activity (HeLa [23]): 68.4%
Activity (HeLa [24]): 89.3%
IC50 (HT-29): 24 nM
Activity (HeLa [25]): 1.5%
Activity (HeLa [26]): 9.7%
Activity (HeLa [27]): 10%
Activity (HeLa [28]): 0.2%
Activity (HeLa [29]): 2.2%
Activity (HeLa [30]): 4.5%
Activity (HeLa [31]): 71.7%
Activity (HeLa [32]): 62.3%
Activity (HeLa [33]): 13.9%
Activity (HeLa [34]): 1.6%
Activity (HeLa [35]): 81.8%
Activity (HeLa [36]): 19.5%
Activity (HeLa [37]): 9.7%
